Only a sample is shown.
Apaf1 activ = activators of human Apaf-1 apoptosome | O14727 | Apaf-1 apoptosome caspase-3 activation, DEVD-Rh110 fluorescence; active compounds read low | activity change, negative = activation, % at 20 µM | hit rate 0.31% among 330,000 | AID 489031;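 active means activity change at or below -40% at 20 µM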
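Assay system – biochemical Apaf-1 apoptosome reconstitution · Medium – 20 mM HEPES buffer, pH 7.5, containing CHAPS and BSA · Incubation – 30 min preincubation, 50 min reaction, room temperature · Measured by – Caspase-3-released Rh110 fluorescence, 540 nm emission, 480 nm excitation · Read-out – Caspase-3 cleavage activity downstream of Apaf-1 activation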
Rh110 act interf = Rh110 signal interference in Apaf-1 activator counter-screen; shares compounds with Apaf1 activ; AID 504616; fluorescence interference (activity change), % at 20 µM, hits read low; Rh110 fluorescence interference, quenched caspase reaction, Ex480/Em540; 980 tested, under 10 active;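 active means mean activity change at or below -40% when tested at 20 µM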
Apaf-1 act conf2 = confirmation of human Apaf-1 activators; shares compounds with Apaf1 activ; reconstituted apoptosome caspase-3 activity, DEVD-Rh110 fluorescence; active compounds read low; activity change, negative = activation, % at 20 µM; hit rate 5% among 980; AID 504617;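 active means mean activity change at or below -40%, meaning activation of 40% or more, at 20 µM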
The depositor's hits bear a star; nt = no result given.

SMILES	Apaf1 activ	Rh110 act interf	Apaf-1 act conf2
CCOC(=O)C1=C(COC(=O)c2ccc([N+](=O)[O-])s2)NC(=O)NC1C (stereo unspecified)	46	nt	nt
CC1(C)S/C(=N/N=C/c2ccco2)NC1=O	-61*	14	17
CC(C)(C)c1ccc(-c2nn(CCC#N)cc2/C=N/O)cc1	50	nt	nt
O=C(Cc1cc(=O)[nH][nH]1)N/N=C/c1c(Cl)cccc1Cl	64	nt	nt
COc1ccc(C(CNC(=O)C2CC(=O)N(Cc3ccccc3)C2)N2CCCC2)cc1 (stereo unspecified)	61	nt	nt
COc1ccc(/C=N/NC(=O)c2cc(=O)[nH]c3ccccc23)cc1OC	-544*	-15	7
CCOc1cccc2sc(N(CCCN(C)C)C(=O)c3ccc(S(=O)(=O)N(C)Cc4ccccc4)cc3)nc12	62	nt	nt
CCOc1cc(CNc2ccc(O)cc2)ccc1OCc1ccc(Cl)cc1Cl	94	nt	nt
COCCn1c(SCC(=O)NNC(=O)c2cc(Cl)ccc2OC)nnc1-c1ccncc1	49	nt	nt
CN(C)CCC(c1ccc(Cl)cc1)c1ccccn1 (stereo unspecified)	-9	nt	nt
COc1ccc(C(CNC(=O)COc2c(C)cc(C)cc2C)N2CCOCC2)cc1 (stereo unspecified)	66	nt	nt
CCSc1ncc(Cl)c(C(=O)Nc2ccc(S(=O)(=O)Nc3ncccn3)cc2)n1	-76*	0	6
CC1CN(CCC(=O)Nc2ccc3c(c2)CCC3)CC(C)O1 (stereo unspecified)	-85*	10	16
CCCCCn1c(N2CCC(Cc3ccccc3)CC2)nc2c1c(=O)[nH]c(=O)n2C	46	nt	nt
C=CC(=O)Nc1ccc(N(C)c2ccnc(Nc3ccc(N4CCN(C)CC4)cc3)n2)cc1	62	nt	nt
CCC(C(=O)NCc1ccco1)n1nc(C)c2c(C)n(-c3ccccc3)nc2c1=O (stereo unspecified)	-86*	2	13
FC(F)(F)c1cc(CCN2CCNC[C@@H]2CC2CCCCC2)cc(C(F)(F)F)c1	79	nt	nt
Cc1cccc(C)c1NC(=O)c1sc(Cl)nc1C	-201*	10	11
COc1cc(C)c(NC(=O)COc2ccc3c(c2)CCC3)cc1OC	-284*	15	14
COc1cc2nc(N3CCNCC3)nc(N)c2cc1OC	61	nt	nt
CCCC(=Nc1ccc(N)cc1)C1=C(O)C(C(=O)OC)C(C)(C)CC1=O (stereo unspecified)	67	nt	nt
Cc1ccc(C(=O)N/C(=C\c2ccc(-c3ccccc3[N+](=O)[O-])o2)C(=O)NCCCN2CCOCC2)cc1	65	nt	nt
CCn1c(=NC(=O)c2ccco2)sc2cccc(F)c21	-432*	12	14
COc1ccc2c(c1)c(=O)oc1cc(O)ccc12	-299*	2	10
Cc1cc(C)n(-c2cc(Cl)cc(Cl)c2)c(=O)c1C#N	-403*	12	11
SMILES	Apaf1 activ	Rh110 act interf	Apaf-1 act conf2
Cc1nc2sccn2c(=O)c1CCN1CCC(=C(c2ccccc2)c2ccc(F)cc2)CC1	42	nt	nt
c1coc(-c2nc(-c3ccco3)c(-c3ccco3)nc2-c2ccco2)c1	63	nt	nt
COc1ccc(-c2nc(-c3ccccc3)nc(N3CCN(C)CC3)c2C#N)cc1	41	nt	nt
Oc1ccccc1CNc1cccc2cccnc12	95	nt	nt
C#CCOCCOCCOCCNc1nc(N2CCN(C(=O)CCCCCCCCCCNC(=O)[C@@H](CCC(=O)O)n3cc(CCCCCN)nn3)CC2)nc(N2CCN(C(=O)CCCCCCCCCCNC(=O)[C@H](CCCCN)n3cc(C[C@@H](C)CC)nn3)CC2)n1	72	nt	nt
Cc1ccc(NS(=O)(=O)c2ccc(NC(=O)C3CCCO3)cc2)cc1 (stereo unspecified)	-52*	6	12
COc1cccc(NC(=O)C2CCCO2)c1 (stereo unspecified)	-114*	10	13
O=C1C(Cl)=C(N2CCC(C(=O)O)CC2)C(=O)c2ccccc21	75	nt	nt
CCN1CCN(S(=O)(=O)c2ccc(Cl)c(C(=O)N(C)Cc3cccc(Cl)c3Cl)c2)CC1	43	nt	nt

Compound activity deposited in PubChem by Sanford-Burnham Center for Chemical Genomics.
